# Results taken from ChEMBL document CHEMBL1151801, “Synthesis of new indeno[1,2-e]pyrimido[4,5-b][1,4]diazepine-5,11-diones as potential antitumor agents” (2008).
# Columns and labels:
# Assay type in all cases: functional
# CAKI-1 = assay: Antitumor activity against human Caki1 cells after 48 hrs by SRB assay; details: CAKI-1, 48 h
# Procedure, shortened: (§1)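 NCI in vitro human tumor cell line screen. Cells were exposed continuously to compound for 48 h at five concentration levels (100, 10, 1.0, 0.1 and 0.01). Growth was estimated by sulforhodamine B protein staining. GI50 is the concentration giving a 50% reduction in net protein increase relative to control cells over the incubation.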
# A498 = assay: Antitumor activity against human A498 cells after 48 hrs by SRB assay; details: A498, 48 h; procedure, shortened: as §1
# 786-0 = assay: Antitumor activity against human 786-0 cells after 48 hrs by SRB assay; details: 786-0, 48 h; procedure, shortened: as §1
# SK-OV-3 = assay: Antitumor activity against human SKOV3 cells after 48 hrs by SRB assay; details: SK-OV-3, 48 h; procedure, shortened: as §1
# OVCAR-8 = assay: Antitumor activity against human OVCAR8 cells after 48 hrs by SRB assay; details: OVCAR-8, 48 h; procedure, shortened: as §1
# OVCAR-4 = assay: Antitumor activity against human OVCAR4 cells after 48 hrs by SRB assay; details: OVCAR-4, 48 h; procedure, shortened: as §1
# OVCAR-3 = assay: Antitumor activity against human OVCAR-3 cells after 48 hrs by SRB assay; details: OVCAR-3, 48 h; procedure, shortened: as §1
# IGROV-1 = assay: Antitumor activity against human IGROV1 cells after 48 hrs by SRB assay; details: IGROV-1, 48 h; procedure, shortened: as §1
# U-251 = assay: Antitumor activity against human U251 cells after 48 hrs by SRB assay; details: U-251, 48 h
# Procedure, shortened: (§2)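 NCI in vitro human tumor cell line screen. Continuous 48 h drug exposure at five concentrations (100, 10, 1.0, 0.1 and 0.01 µM). Cell growth estimated by sulforhodamine B protein staining. GI50 defined as the concentration giving 50% reduction in net protein increase versus control cells over the incubation.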
# SF-539 = assay: Antitumor activity against human SF539 cells after 48 hrs by SRB assay; details: SF-539, 48 h; procedure, shortened: as §1
# ACHN = assay: Antitumor activity against human ACHN cells after 48 hrs by SRB assay; procedure, shortened: as §1
# SF-295 = assay: Antitumor activity against human SF295 cells after 48 hrs by SRB assay; details: SF-295, 48 h; procedure, shortened: as §1
# SF-268 = assay: Antitumor activity against human SF268 cells after 48 hrs by SRB assay; details: SF-268, 48 h; procedure, shortened: as §1
# SW-620 = assay: Antitumor activity against human SW620 cells after 48 hrs by SRB assay; details: SW-620, 48 h; procedure, shortened: as §2
# KM12 = assay: Antitumor activity against human KM12 cells after 48 hrs by SRB assay; details: KM12, 48 h; procedure, shortened: as §1
# HCT-15 = assay: Antitumor activity against human HCT15 cells after 48 hrs by SRB assay; details: HCT-15, 48 h; procedure, shortened: as §1
# HCT-116 = assay: Antitumor activity against human HCT116 cells after 48 hrs by SRB assay; details: HCT-116, 48 h; procedure, shortened: as §1
# HCC 2998 = assay: Antitumor activity against human HCC2998 cells after 48 hrs by SRB assay; details: HCC 2998, 48 h; procedure, shortened: as §1
# COLO 205 = assay: Antitumor activity against human COLO205 cells after 48 hrs by SRB assay; details: COLO 205, 48 h; procedure, shortened: as §1
# NCI-H522 = assay: Antitumor activity against human NCI-H522 cells after 48 hrs by SRB assay; details: NCI-H522, 48 h; procedure, shortened: as §1
# NCI-H460 = assay: Antitumor activity against human NCI-H460 cells after 48 hrs by SRB assay; details: NCI-H460, 48 h; procedure, shortened: as §1
# NCI-H322M = assay: Antitumor activity against human NCI-H322M cells after 48 hrs by SRB assay; procedure, shortened: as §1
# NCI-H23 = assay: Antitumor activity against human NCI-H23 cells after 48 hrs by SRB assay; details: NCI-H23, 48 h; procedure, shortened: as §1
# NCI-H226 = assay: Antitumor activity against human NCI-H226 cells after 48 hrs by SRB assay; details: NCI-H226, 48 h; procedure, shortened: as §1
# HOP-92 = assay: Antitumor activity against human HOP92 cells after 48 hrs by SRB assay; details: HOP-92, 48 h; procedure, shortened: as §1
# A549 = assay: Antitumor activity against human A549 cells after 48 hrs by SRB assay; details: A549, 48 h; procedure, shortened: as §1
# SR = assay: Antitumor activity against human SR cells after 48 hrs by SRB assay; procedure, shortened: as §1
# MOLT-4 = assay: Antitumor activity against human MOLT4 cells after 48 hrs by SRB assay; details: MOLT-4, 48 h; procedure, shortened: as §1
# K562 = assay: Antitumor activity against human K562 cells after 48 hrs by SRB assay; details: K562, 48 h; procedure, shortened: as §1
# HL-60(TB) = assay: Antitumor activity against human HL-60(TB) cells after 48 hrs by SRB assay; details: HL-60, 48 h; procedure, shortened: as §1
# CCRF-CEM = assay: Antitumor activity against human CCRF-CEM cells after 48 hrs by SRB assay; procedure, shortened: as §1
# UO-31 = assay: Antitumor activity against human UO31 cells after 48 hrs by SRB assay; details: UO-31, 48 h; procedure, shortened: as §2
# PC-3 = assay: Antitumor activity against human PC3 cells after 48 hrs by SRB assay; details: PC-3, 48 h; procedure, shortened: as §1
# DU-145 = assay: Antitumor activity against human DU145 cells after 48 hrs by SRB assay; details: DU-145, 48 h; procedure, shortened: as §1
# [1] = Antitumor activity against human Hs 578T cells after 48 hrs by SRB assay; procedure, shortened: as §1
# MDA-MB-435 = assay: Antitumor activity against human MDA-MB-435 cells after 48 hrs by SRB assay; details: MDA-MB-435, 48 h; procedure, shortened: as §1
# BT-549 = assay: Antitumor activity against human BT549 cells after 48 hrs by SRB assay; details: BT-549, 48 h; procedure, shortened: as §1
# T47D = assay: Antitumor activity against human T47D cells after 48 hrs by SRB assay; procedure, shortened: as §2
# [2] = read-out: LC50 (the source's name)
structure (smiles),measurement,setting,value
CSc1nc2c(c(=O)[nH]1)NC1=C(C(=O)c3ccccc31)C(c1ccc(F)cc1)N2 (stereo unspecified),GI50,CAKI-1,3.3 µM
same,LC50,CAKI-1,> 100 µM
same,GI50,A498,4.88 µM
same,LC50,A498,57.7 µM
same,GI50,786-0,12.4 µM
same,CC50,786-0; [2],60.4 µM
same,GI50,SK-OV-3,14.1 µM
same,LC50 (concentration killing 50% of cells),SK-OV-3,> 100 µM
same,GI50,OVCAR-8,13.1 µM
same,LC50 (concentration causing 50% net cell kill),OVCAR-8,95.2 µM
same,GI50,OVCAR-4,15.4 µM
same,CC50,OVCAR-4; [2],> 100 µM
same,GI50,OVCAR-3,3.38 µM
same,CC50,OVCAR-3; [2],61.8 µM
same,GI50,IGROV-1,11.3 µM
same,CC50,IGROV-1; [2],> 100 µM
same,GI50,U-251,5.43 µM
same,CC50,U-251; [2],48.6 µM
same,GI50,SF-539,8.9 µM
same,LC50 (concentration killing 50% of cells),SF-539,92 µM
same,GI50,ACHN,11.6 µM
same,CC50,ACHN; [2],> 100 µM
same,GI50,SF-295,3.67 µM
same,CC50,SF-295; [2],> 100 µM
same,GI50,SF-268,12.7 µM
same,CC50,SF-268; [2],> 100 µM
same,GI50,SW-620,4.48 µM
same,LC50,SW-620,> 100 µM
same,GI50,KM12,3.77 µM
same,CC50,KM12; [2],39.5 µM
same,GI50,HCT-15,4.57 µM
same,LC50 (concentration killing 50% of starting cells),HCT-15,> 100 µM
same,GI50,HCT-116,7.23 µM
same,LC50 (50% lethal concentration),HCT-116,44.7 µM
same,GI50,HCC 2998,12.2 µM
same,CC50,HCC 2998; [2],76.1 µM
same,GI50,COLO 205,13 µM
same,CC50,COLO 205; [2],> 100 µM
same,GI50,NCI-H522,3.17 µM
same,CC50,NCI-H522; [2],> 100 µM
same,GI50,NCI-H460,5.1 µM
same,CC50,NCI-H460; [2],> 100 µM
same,GI50,NCI-H322M,13.9 µM
same,CC50,NCI-H322M; [2],> 100 µM
same,GI50,NCI-H23,13.5 µM
same,LC50,NCI-H23,> 100 µM
same,GI50,NCI-H226,15.3 µM
same,LC50,NCI-H226,> 100 µM
same,GI50,HOP-92,9.52 µM
same,LC50,HOP-92,> 100 µM
same,GI50,A549,12.6 µM
same,CC50,A549; [2],> 100 µM
same,GI50,SR,6.31 µM
same,LC50 (concentration killing 50% of cells),SR,> 100 µM
same,GI50,MOLT-4,19.5 µM
same,LC50,MOLT-4,> 100 µM
same,GI50,K562,4.05 µM
same,LC50,K562,> 100 µM
same,GI50,HL-60(TB),6.54 µM
same,LC50,HL-60(TB),> 100 µM
same,GI50,CCRF-CEM,8.16 µM
same,CC50,CCRF-CEM; [2],> 100 µM
same,GI50,UO-31,16.3 µM
same,CC50,UO-31; [2],> 100 µM
same,GI50,PC-3,7.72 µM
same,CC50,PC-3; [2],> 100 µM
same,GI50,DU-145,16.2 µM
same,CC50,DU-145; [2],> 100 µM
same,GI50,[1],5.85 µM
same,CC50,[1]; [2],> 100 µM
same,GI50,MDA-MB-435,1.65 µM
same,LC50,MDA-MB-435,> 100 µM
same,GI50,BT-549,8.5 µM
same,CC50,BT-549; [2],> 100 µM
same,GI50,T47D,14.2 µM
same,CC50,T47D; [2],> 100 µM
